Series [1] in a line: Binding affinity to 5'-FAM/3'-TAMRA labeled c-MYC 22-mer G-quadruplex DNA (unknown origin) at 4 uM in presence of 26-mer duplex DNA by TR-FRET assay.
Series [2] in a line: Binding affinity to c-kit1 22-mer G-quadruplex DNA (unknown origin) at 150 uM incubated for 2 hrs by 1H NMR method.
The nature of series [3]: Binding affinity to c-MYC2345 G-quadruplex DNA (unknown origin) at 150 uM incubated for 2 hrs by 1H NMR method.
Series [4] in a line: Binding affinity to 8-bp AT rich duplex DNA (unknown origin) at 150 uM incubated for 2 hrs by 1H NMR method.
A short description of series [5]: Stabilization of c-MYC pu27 G-quadruplex DNA (unknown origin) assessed as inhibition of Taq polymerase-mediated polymerization/extension of Pu27 and Pu27rev oligomers at 100 uM preincubated for 6 hrs followed by Taq polymerase addition by PCR stop assay.
Series [6] is described as follows: Stabilization of c-MYC template Pu27-13,14 mutant DNA (unknown origin) assessed as inhibition of Taq polymerase-mediated polymerization/extension of Pu27-13,14 mutant and Pu27rev oligomers at 100 uM preincubated for 6 hrs followed by Taq polymerase addition by PCR stop assay.
A short description of series [7]: Stabilization of c-MYC template Pu27 mutant DNA (unknown origin) assessed as inhibition of Taq polymerase-mediated polymerization/extension of Pu27 mutant and Pu27rev oligomers at 1 to 100 uM preincubated for 6 hrs followed by Taq polymerase addition by PCR stop assay.
In series [8] the target is Telomerase reverse transcriptase (Homo sapiens) (UniProt O14746). In words: Inhibition of telomerase activity in human MDA-MB-231 cells using amplifour TS primer at 11 uM preincubated for 48 to 72 hrs followed by primer addition measured after 30 mins by fluorescence plate reader analysis relative to control. Format: cell-based. The method, boiled down: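 MDA-MB-231 seeded at 2 × 10^5 cells per T-25 flask the evening before, then treated with vehicle or compound for 48 or 72 h. Harvested cells lysed in CHAPS buffer with RNase inhibitor, 30 min on ice; supernatant kept after 12,000 × g spin. TRAPeze XL fluorescence assay used 1000 cell-equivalents, 30 min at 30 °C; TPG units from product/internal-standard ratio; inhibition relative to untreated cells.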
Sequence of Telomerase reverse transcriptase (Homo sapiens) (O14746 whole entry): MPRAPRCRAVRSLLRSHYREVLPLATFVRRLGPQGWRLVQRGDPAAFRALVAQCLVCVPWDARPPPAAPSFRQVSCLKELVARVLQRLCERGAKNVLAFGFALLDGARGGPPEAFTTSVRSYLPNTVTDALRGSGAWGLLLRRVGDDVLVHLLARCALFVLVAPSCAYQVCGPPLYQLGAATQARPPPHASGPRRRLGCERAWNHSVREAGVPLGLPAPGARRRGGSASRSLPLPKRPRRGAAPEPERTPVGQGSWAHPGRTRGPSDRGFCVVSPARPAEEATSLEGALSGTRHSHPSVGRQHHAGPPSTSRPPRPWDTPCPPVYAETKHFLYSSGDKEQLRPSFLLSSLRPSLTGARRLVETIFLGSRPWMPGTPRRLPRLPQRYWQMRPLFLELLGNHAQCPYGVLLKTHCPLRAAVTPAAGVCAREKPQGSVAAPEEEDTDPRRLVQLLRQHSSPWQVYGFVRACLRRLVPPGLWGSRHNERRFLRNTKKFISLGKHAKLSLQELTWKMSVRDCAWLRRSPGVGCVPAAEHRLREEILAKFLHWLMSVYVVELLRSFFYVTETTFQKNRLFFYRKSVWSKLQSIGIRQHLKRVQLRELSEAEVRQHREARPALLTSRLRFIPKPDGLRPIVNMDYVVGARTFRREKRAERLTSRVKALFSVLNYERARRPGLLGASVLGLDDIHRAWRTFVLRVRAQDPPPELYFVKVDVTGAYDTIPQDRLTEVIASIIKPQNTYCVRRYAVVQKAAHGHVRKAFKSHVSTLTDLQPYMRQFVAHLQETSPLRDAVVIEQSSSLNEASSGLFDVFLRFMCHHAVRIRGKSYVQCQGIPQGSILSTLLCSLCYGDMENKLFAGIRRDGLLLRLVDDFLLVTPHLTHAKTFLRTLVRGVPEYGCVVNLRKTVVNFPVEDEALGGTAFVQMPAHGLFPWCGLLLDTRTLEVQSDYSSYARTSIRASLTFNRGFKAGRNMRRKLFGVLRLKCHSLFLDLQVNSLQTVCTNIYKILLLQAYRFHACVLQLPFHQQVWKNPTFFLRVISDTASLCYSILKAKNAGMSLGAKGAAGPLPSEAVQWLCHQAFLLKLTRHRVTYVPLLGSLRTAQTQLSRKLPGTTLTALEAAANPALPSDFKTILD

The target is the same in series [9]. Description: Inhibition of telomerase activity in human MDA-MB-231 cells using amplifour TS primer preincubated for 48 to 72 hrs followed by primer addition measured after 30 mins by fluorescence plate reader analysis relative to control. Format: cell-based. Summed up: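 MDA-MB-231 cells, 2 × 10⁵ per T-25 flask, were treated the next morning with vehicle or compound at 0.5×, 1×, 2× or 4× GI50. After 48 or 72 h they were lysed in CHAPS buffer with RNase inhibitor on ice for 30 min. Lysate (1000 cell-equivalents) went into a fluorescent TRAP reaction at 30 °C for 30 min. TPG units were taken against an internal standard, and inhibition was expressed relative to untreated cells.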

In series [10] the test system is MDA-MB-231. In words: Binding affinity to c-MYC G-quadruplex DNA in human MDA-MB-231 cells assessed as inhibition of c-MYC protein expression at 27.25 uM incubated for 6 hrs by Western blot analysis relative to control. Format: cell-based. Summed up: (§1)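 MDA-MB-231 cells, grown in DMEM with 10% heat-inactivated FBS at 37 °C and 5% CO2, exposed for 6 or 24 h; DMSO vehicle as comparator. Cells harvested, PBS-washed, lysed in RIPA with protease inhibitors. Blots probed with c-MYC antibody (1:1000) and HRP anti-rabbit IgG (1:10,000), β-actin as loading control. Densitometry given as percent of vehicle at each time point.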

In series [11] the test system is MDA-MB-231. Description: Binding affinity to c-MYC G-quadruplex DNA in human MDA-MB-231 cells assessed as inhibition of c-MYC protein expression at 27.25 uM incubated for 24 hrs by Western blot analysis relative to control. Format: cell-based. The method, boiled down:
as §1

Series [12] in a line: Binding affinity to 5'-FAM/3'-TAMRA labeled c-MYC 22-mer G-quadruplex DNA (unknown origin) assessed as change in melting temperature at 4 uM after 12 hrs by TR-FRET assay. The method, boiled down: (§2)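 Dual-labeled FAM/TAMRA oligos diluted to 800 nM in 60 mM potassium cacodylate (pH 7.2), annealed 10 min at 85 °C and cooled to room temperature. Mixed 1:1 with ligand at […] in the same buffer. Equilibrated at least 12 h at 4 °C. ΔT1/2 taken as melting temperature with minus without ligand, in triplicate, averaged.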

Series [13] is described as follows: Binding affinity to 5'-FAM/3'-TAMRA labeled F21T 21-mer G-quadruplex DNA (unknown origin) assessed as change in melting temperature at 4 uM after 12 hrs by TR-FRET assay. The method, boiled down: as §2
The nature of series [14]: Binding affinity to 5'-FAM/3'-TAMRA labeled c-kit2 26-mer G-quadruplex DNA (unknown origin) assessed as change in melting temperature at 4 uM after 12 hrs by TR-FRET assay. The method, boiled down:
as §2

Series [15] in a line: Binding affinity to 5'-FAM/3'-TAMRA labeled k-RAS21R 21-mer G-quadruplex DNA (unknown origin) assessed as change in melting temperature at 4 uM after 12 hrs by TR-FRET assay. Summed up: as §2
Series [16] can be described thus: Binding affinity to 5'-FAM/3'-TAMRA labeled 26-mer duplex DNA (unknown origin) assessed as change in melting temperature at 4 uM after 12 hrs by TR-FRET assay.
The nature of series [17]: Antiproliferative activity against human OVCAR3 cells after 72 hrs by WST-1 assay. Format: functional. The following applies: OVCAR-3, 72 h. The method, boiled down:
(§3)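 Cells seeded in 96-well plates the afternoon before treatment, at numbers keeping them in log-phase growth; about 18 h later, compounds semi-serially diluted in DMSO then growth medium and added. Incubation 72 h, then WST-1 added and plates read after 4 more hours at 37 °C. GI50 derived from curve fits; viability expressed relative to DMSO control.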

Series [18] is described as follows: Antiproliferative activity against human PC3 cells after 72 hrs by WST-1 assay. Format: functional. The following applies: PC-3, 72 h. Summed up: as §3
The test system of series [19] is MDA-MB-231. In words: Antiproliferative activity against human MDA-MB-231 cells after 72 hrs by WST-1 assay. Format: functional. To be noted: MDA-MB-231, 72 h. The method, boiled down: as §3
Series [20] can be described thus: Antiproliferative activity against human bone marrow cells after 72 hrs by WST-1 assay. Format: cell-based, Bone marrow cell. Summed up:
(§4)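 Cells seeded the afternoon before treatment at densities giving log-phase growth; about 18 h later compounds, semi-serially diluted in DMSO then growth medium, were added. After 72 h WST-1 was added, with a further 4 h at 37 °C before plate reading. GI50 values were calculated from the curves. NBM was grown in RPMI; MCR5A was handled per ATCC.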

The nature of series [21]: Antiproliferative activity against human MCR5A cells after 72 hrs by WST-1 assay. Format: cell-based. The method, boiled down: as §4
The test system of series [22] is MDA-MB-231. In words: Cytotoxicity against human MDA-MB-231 cells assessed as reduction in cell viability at 27.25 uM after 24 hrs by […]. To be noted: mda-mb-231, 24 h.
A short description of series [23]: Stabilization of c-MYC Pu27 G-quadruplex DNA (unknown origin) assessed as inhibition of Taq polymerase-mediated polymerization/extension of Pu27 and Pu27rev oligomers at 10 uM preincubated for 6 hrs followed by Taq polymerase addition by PCR stop assay.
A short description of series [24]: Stabilization of c-MYC template Pu27-13,14 mutant DNA (unknown origin) assessed as inhibition of Taq polymerase-mediated polymerization/extension of Pu27-13,14 mutant and Pu27rev oligomers at 25 uM preincubated for 6 hrs followed by Taq polymerase addition by PCR stop assay.
Series [25] is described as follows: Stabilization of c-MYC template Pu27 mutant DNA (unknown origin) assessed as inhibition of Taq polymerase-mediated polymerization/extension of Pu27 mutant and Pu27rev oligomers at 1 to 25 uM preincubated for 6 hrs followed by Taq polymerase addition by PCR stop assay.
Series [26] is described as follows: Binding affinity to wild type c-MYC 24-mer G-quadruplex DNA (unknown origin) by isothermal titration calorimetry.
Series [27] is described as follows: Binding affinity to wild type Bcl2 27-mer G-quadruplex DNA (unknown origin) by isothermal titration calorimetry.
The nature of series [28]: Selectivity ratio of Kd for 8-bp AT rich duplex DNA (unknown origin) to Kd for wild type c-MYC 24-mer G-quadruplex DNA (unknown origin).
A short description of series [29]: Selectivity ratio of Kd for 8-bp AT rich duplex DNA (unknown origin) to Kd for wild type Bcl2 27-mer G-quadruplex DNA (unknown origin).
Series [30] is described as follows: Binding affinity to 8-bp AT rich duplex DNA (unknown origin) by isothermal titration calorimetry.
The nature of series [31]: Antiproliferative activity against human PC3 cells assessed as cell viability at 20 uM after 72 hrs by WST-1 assay relative to control. Format: functional. To be noted: PC-3, 72 h, read-out: Activity. Summed up: as §3
In series [32] the test system is MDA-MB-231. In words: Antiproliferative activity against human MDA-MB-231 cells assessed as cell viability at 20 uM after 72 hrs by WST-1 assay relative to control. The format is functional. To be noted: MDA-MB-231, 72 h, read-out: Activity. Summed up:
as §3

The source made the active and inactive calls. The rule behind the calls is not given here. Where only a bound is given, the exact number is not on record here.

With `N=C(N)c1ccc(/N=N/Nc2cccc(C#Cc3ccc(F)cc3)c2)cc1`, the result in series [1] and in [4] was inactive. For the same compound, the result in [2] and in series [3] was Active. In addition, the inhibition result in [5] is “Active”. In addition, the inhibition entry in [6] and in [7] was “inactive” each time. Besides, the inhibition in [8] was less than 50%; in series [9], “Dose-dependent effect”; with MDA-MB-231 [10] it was 40%; with MDA-MB-231 [11] it was 67%. For the same compound, the ΔTm was 8.6 °C in [12]; less than 5 °C in series [13]; 5.67 °C in series [14]; 6.9 °C in series [15]; less than 5 °C in series [16]. The GI50 in [17] is 5 µM; in series [18], 5.3 µM; in the series on MDA-MB-231 [19] it was 5.5 µM. The results for the GI50 at 72 h in series [20] and in series [21] were 5.6 µM and 8.3 µM, respectively. The Activity result in the series on MDA-MB-231 [22] was “Toxic”.
Consider `N=C(N)c1ccc(/N=N/Nc2ccc(C(=N)N)cc2)cc1` [DIMINAZENE], for which the inhibition entry in [23], in series [24] and in series [25] was “Active” in each case. Besides, the Kd in series [26] was 0.001 µM; in [27], 0.001 µM; in series [30], 1 µM. The Selectivity ratio in series [28] and in series [29] was 1000 in each case. For the same compound, the ΔTm was 18.3 °C in series [12]; 16.6 °C in [13]; 11.7 °C in series [14]; 24.1 °C in series [15]; 6.8 °C in [16]. The GI50 in series [17] is more than 25 µM. Besides, the viability at 20 µM (in series [31]; in the series on MDA-MB-231 [32]) was not below 75% in each case.

The record behind these values is ChEMBL document CHEMBL3826936, “Alkyne-substituted diminazene as G-quadruplex binders with anticancer activities” (Eur J Med Chem, 2016).
